Measured values taken from PMC6591795 (ChemistryOpen, 2019).
Like-named read-outs stand apart in the source and are kept apart here.

Assays:
[1] = molecular target: T1, GTB (Homo sapiens, UniProt P16442, G235S/G268A/L266M/R176G); details: read-out: KD from ITC; UDP binding to GTB:H-Dis; cited from earlier work
T1 sequence (P16442 64-354 R176G/G235S/L266M/G268A limits assumed): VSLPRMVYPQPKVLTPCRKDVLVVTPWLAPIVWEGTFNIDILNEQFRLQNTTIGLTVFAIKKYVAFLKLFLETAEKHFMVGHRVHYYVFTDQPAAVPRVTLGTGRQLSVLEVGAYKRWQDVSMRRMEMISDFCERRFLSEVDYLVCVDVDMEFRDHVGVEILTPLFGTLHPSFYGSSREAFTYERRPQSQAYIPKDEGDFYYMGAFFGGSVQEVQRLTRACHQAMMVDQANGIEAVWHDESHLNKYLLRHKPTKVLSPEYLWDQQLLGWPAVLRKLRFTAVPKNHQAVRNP

[2] = molecular target: T1, GTB; assay: methyl TROSY CSP titration, TITAN lineshape analysis; format: binding; details: for Kd: K D
Procedure, shortened: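 Enzyme expressed in D₂O-based M9 minimal medium with ¹³C-methyl precursors, IPTG-induced, and purified by cation-exchange and UDP-affinity chromatography. Ligand titrated at constant protein concentration, with a 2D [¹³C,¹H] HMQC at each point. Kd and koff from a global multi-peak TITAN two-state fit; apo parameters fixed from the ligand-free spectrum; 200-run bootstrap residual resampling.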

[3] = GTB in presence of saturating B-Tris
[4] = GTB in presence of saturating H-Dis
[5] = GTB in presence of saturating H-Tris I
[6] = GTB in presence of saturating H-Tris II
[7] = GTB in presence of saturating H-Tris III
[8] = GTB in presence of saturating H-Tris IV
[9] = GTB in presence of saturating H-Tris V
[10] = GTB in presence of saturating H-Tris VI
[11] = apo GTB, donor-type ligands, Mg2+, 298 K

For O=c1ccn([C@@H]2O[C@H](COP(=O)(O)OP(=O)(O)O)[C@@H](O)[C@H]2O)c(=O)[nH]1 [UDP, uridine diphosphate], which Kd [1] is on record?
Its Kd is 27 µM.

What about the koff [2, 3] of the same compound?
The koff was 18 ± 1 s⁻¹.

What about the kon [2, 3] of the same compound?
Its kon is 28000 M⁻¹ s⁻¹.

And the koff [2, 4]?
The koff was 2.6 ± 0.3 s⁻¹.

And the kon [2, 4]?
Its kon is 25000 M⁻¹ s⁻¹.

And the off-rate constant koff ([2]; GTB in presence of saturating H-Dis, from titration analysis (Table 3))?
Its off-rate constant koff is 2.6 Hz.

And the koff [2, 5]?
Its koff is 2.2 ± 0.2 s⁻¹.

What about the kon [2, 5] of the same compound?
Its kon is 58000 M⁻¹ s⁻¹.

What about the koff [2, 6] of the same compound?
Its koff is 1.7 ± 0.3 s⁻¹.

And the kon [2, 6]?
The kon was 280000 M⁻¹ s⁻¹.

What about the koff [2, 7] of the same compound?
Its koff is 3.6 ± 0.5 s⁻¹.

What about the kon [2, 7] of the same compound?
Its kon is 120000 M⁻¹ s⁻¹.

And the koff [2, 8]?
Its koff is 12 ± 1 s⁻¹.

What about the kon [2, 8] of the same compound?
Its kon is 190000 M⁻¹ s⁻¹.

What about the koff [2, 9] of the same compound?
Its koff is 3.4 ± 0.3 s⁻¹.

And the kon [2, 9]?
The kon was 120000 M⁻¹ s⁻¹.

What about the koff [2, 10] of the same compound?
The koff was 2.2 ± 0.2 s⁻¹.

And the kon [2, 10]?
Its kon is 69000 M⁻¹ s⁻¹.

And the “kon multiplied by the UDP concentration (comparable to kAB)” value ([2]; GTB saturated with H-Dis, kon=2.5×10^4 M^−1s^−1 times 250 μM UDP)?
The value was “ca. 6.3 Hz”.

And the Kd [2, 3]?
The Kd was 660 ± 10 µM.

What about the Kd [2, 4] of the same compound?
The Kd was 103 ± 2 µM.

And the Kd [2, 5]?
The Kd was 38 ± 1 µM.

What about the Kd [2, 6] of the same compound?
The Kd was 6 ± 1 µM.

What about the Kd [2, 7] of the same compound?
The Kd was 29 ± 1 µM.

What about the Kd [2, 8] of the same compound?
Its Kd is 65 ± 2 µM.

What about the Kd [2, 9] of the same compound?
Its Kd is 31 ± 1 µM.

What about the Kd [2, 10] of the same compound?
Its Kd is 32 ± 1 µM.

And the Kd [2, 11]?
Its Kd is 161 ± 3 µM.

What about the koff [2, 11] of the same compound?
Its koff is 243 ± 7 s⁻¹.

What about the kon [2, 11] of the same compound?
Its kon is 1.5e+06 M⁻¹ s⁻¹.
